Mdm2 MdmX PPI – inhibitors of human Mdm2/MdmX interaction; O15151+Q00987; inhibition, % at 8 µM; 3% of 330,000 active; SaOS-2 split-luciferase Mdm2/MdmX complementation, luminescence;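 active means inhibition of at least 50% at 8 µM in the primary screen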
Target sequence (O15151 whole entry, looked up): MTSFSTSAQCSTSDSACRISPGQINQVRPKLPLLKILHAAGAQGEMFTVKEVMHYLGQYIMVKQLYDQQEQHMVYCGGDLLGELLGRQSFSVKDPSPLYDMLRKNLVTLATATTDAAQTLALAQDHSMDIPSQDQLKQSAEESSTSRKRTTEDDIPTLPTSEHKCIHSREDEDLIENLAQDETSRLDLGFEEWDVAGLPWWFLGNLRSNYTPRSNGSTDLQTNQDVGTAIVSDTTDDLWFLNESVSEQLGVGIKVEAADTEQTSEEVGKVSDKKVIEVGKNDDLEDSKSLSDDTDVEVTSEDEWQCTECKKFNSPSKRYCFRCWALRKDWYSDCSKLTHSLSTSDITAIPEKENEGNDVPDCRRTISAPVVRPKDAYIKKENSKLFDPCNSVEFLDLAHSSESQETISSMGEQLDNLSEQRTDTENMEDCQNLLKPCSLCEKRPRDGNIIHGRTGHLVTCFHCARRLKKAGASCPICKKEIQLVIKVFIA
Target sequence (Q00987 whole entry, looked up): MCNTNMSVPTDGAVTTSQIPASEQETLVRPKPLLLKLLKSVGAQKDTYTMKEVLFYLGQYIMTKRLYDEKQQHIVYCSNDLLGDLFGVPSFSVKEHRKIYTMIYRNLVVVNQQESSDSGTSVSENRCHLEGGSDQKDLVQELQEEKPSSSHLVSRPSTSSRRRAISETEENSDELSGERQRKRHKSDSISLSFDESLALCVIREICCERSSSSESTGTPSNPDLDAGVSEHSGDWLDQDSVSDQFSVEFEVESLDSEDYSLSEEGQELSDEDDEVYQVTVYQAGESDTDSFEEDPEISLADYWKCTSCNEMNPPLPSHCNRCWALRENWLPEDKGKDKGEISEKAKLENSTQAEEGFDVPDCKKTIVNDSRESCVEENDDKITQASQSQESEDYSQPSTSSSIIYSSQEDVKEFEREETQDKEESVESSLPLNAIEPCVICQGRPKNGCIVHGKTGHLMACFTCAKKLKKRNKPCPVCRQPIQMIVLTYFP
SKKanGAS inh – blocks kanamycin growth of S. pyogenes SKKanGAS strain; AID 1662; 1.3% of 300,000 active; BacTiter-Glo, 6 h; inhibition, % at 7.5 µM;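 active means mean replicate score, as percent of positive control median, at least 50; inconclusive means mean below 50 but one replicate at or above 50; inactive means mean and every replicate below 50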;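 further: strain carries kanamycin resistance gene driven by streptokinase promoter and grows in 40 µg/ml kanamycin; loss of luminescence reflects streptokinase promoter inhibition or plain growth inhibition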
UPR CHOP act – activators of apoptotic arm of unfolded protein response (CHOP) | CHO-CHOP luciferase reporter, UPR activation, luminescence; percent of tunicamycin response over DMSO baseline | 0.34% of 330,000 active | activation, % at 10 µM | AID 449763;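 active means at 10 µM dose, activation of 40% or more, normalized to positive control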
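Assay system: CHO-CHOP cells, stable luciferase reporter of PERK-eIF2a-CHOP signalling / Buffer or medium: F12 plus 10% serum / Compound dosing: one dose, 10 µM in 0.5% DMSO / Times: 6 h compound treatment, 37 °C / Technique: luciferase luminescence / Read-out: % reporter activation, DMSO baseline versus tunicamycin full activation / Benchmarks: tunicamycin and DMSO controls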
CSC inhib – cancer stem cell inhibition; cancer stem cell-like cells viability, luminescence; inhibition, % at 7.5 µM; 1.1% of 300,000 active; AID 2717; in the data active means inhibition above about 75%; inconclusive means no clear call, values can overlap the other calls; tested in HMLE shEcad cells
Beta apoptosis – blocks beta cell apoptosis; protection from apoptosis, % (test concentration not listed); 0.8% of 300,000 active; INS-1E cytokine-induced death, ATP luminescence, 48 h; percent of positive-control rescue, neutral wells zero;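 active means Every replicate reaches about 75%, or at least half do and their mean reaches it too, limit read from the data; inconclusive means At least half of replicates reach the limit but their mean does not; inactive means Under half of replicates reach the limit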;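 further: higher means more ATP so stronger rescue from cytokine killing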
UPR XBP1 act – adaptive UPR (XBP1) activation; 0.33% of 330,000 active; activation, % at 20 µM; CHO-XBP1 luciferase reporter, IRE1-XBP1 UPR activation, luminescence; percent of tunicamycin response, DMSO as zero;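 active means versus positive control, 20 µM dose yields 30% or more activation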
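incubation = overnight seeding at 37 °C, 6 h compound treatment at 37 °C | assay system = CHO-XBP1 cells stably carrying IRE1-XBP1-driven luciferase reporter | input = 1000 cells per well | detection = luciferase luminescence | dosing = single point, 20 µM final compound, 1% DMSO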
Numbers stand for hits; . = inactive; ? = inconclusive; / = no result shown. This is a sample that favours compounds with a hit; in the whole collection about 4.8% have one here.

SMILES	Mdm2 MdmX PPI	SKKanGAS inh	UPR CHOP act	CSC inhib	Beta apoptosis	UPR XBP1 act
O=C(CSc1ccc(Cl)cc1)NC1=NN(c2ccccc2)C(=O)C1	.	77	.	.	.	.
COc1cccc(-c2ccc(C#N)c(OC(=O)c3ccc(Cl)cc3)n2)c1	.	.	.	.	.	.
CC(=O)NC(=S)NNC(=O)CCc1ccccc1	.	.	.	.	.	.
CCCCC(=O)NC(c1cccc([N+](=O)[O-])c1)c1c(OC(C)=O)ccc2ccccc12 (stereo not given)	.	.	.	.	.	.
CC1CCN(C(=O)C(C)OC(=O)CSc2ccc([N+](=O)[O-])cc2)CC1 (stereo not given)	.	/	.	.	.	.
CCOC(=O)c1ccc(NC(=O)c2nc[nH]c2C(=O)N[C@@H](C)C(=O)OC(C)(C)C)cc1	.	.	.	.	.	.
COc1ccccc1NC(=O)Nc1nc(CC(=O)Nc2cc(F)ccc2F)cs1	.	82	.	/	.	.
Cc1c(C(C)C)c(=O)n(-c2ccc(S(=O)(=O)NCc3ccccc3)cc2)n1C	.	.	.	.	105	.
CC(=O)OCC1=C(C(=O)O)N2C(=O)C(NC(=O)CCn3nc(C(F)(F)F)c(Br)c3C3CC3)C2SC1 (stereo not given)	.	110	.	.	.	.
Cc1ccc(C(=O)Nc2nc(-c3ccccc3)c(-c3ccccc3)o2)cc1	.	113	.	/	.	.
CCCCC(=O)NC(=S)NNC(=O)CCc1ccccc1	.	75.5	.	.	.	.
CCOc1ccc2c(c1)c1nnc(SCC(=O)NC3CC3)nc1n2C	.	.	.	.	.	.
COc1ccc(C2c3ccc(O)cc3Oc3ncn(Cc4ccco4)c(=N)c32)cc1 (stereo not given)	.	.	.	.	.	.
O=C(NCc1ccccc1)C1CCC(=O)N(CCCN2CCCC2=O)C1 (stereo not given)	.	.	.	.	.	.
COc1ccc(CCNc2cc(N3CCN(C(=O)c4ccc(C)cc4)CC3)ccc2[N+](=O)[O-])cc1OC	.	.	.	.	90	.
CNC(=S)N(C)/N=C1/C(=O)N(Cc2c(Cl)cccc2Cl)c2ccccc21	.	/	.	.	.	.
S=C(NCCC(c1ccccc1)c1ccccc1)Nc1ccc(Cl)cc1	.	117	.	.	.	.
Cn1cccc1/C=N/NC(=O)CSc1nc2ccccc2[nH]1	.	.	.	.	.	.
CC1(C)Oc2ccc3ccc(=O)oc3c2/C(=C/NNC(N)=S)C1=O	.	82.0	.	.	.	.
CCN(c1ccccc1)S(=O)(=O)c1ccc(OC)c(NC(=O)CCc2nc3ccccc3c(=O)[nH]2)c1	.	.	.	.	/	.
CC1=C(C(=O)Nc2ccccc2)C(c2ccc(C)cc2)N=C(Nc2nc3ccccc3o2)N1 (stereo not given)	.	.	74	.	.	.
O=C(NC(=S)NNC(=O)[C@H]1C[C@@H]1c1ccccc1)c1cccc(F)c1	.	99	.	.	.	.
Cn1c(=O)c(=O)n(C)c2cc(S(=O)(=O)CCC(=O)Nc3c(F)c(F)c(F)c(F)c3F)ccc21	.	.	.	.	.	.
Cc1cc(C)c(C#N)c(SCC(=O)Nc2cc(C)on2)n1	.	/	.	.	.	.
O=C(CCN1C(=O)S/C(=C\c2ccccc2)C1=O)NCCCn1ccnc1	.	.	.	.	.	.
SMILES	Mdm2 MdmX PPI	SKKanGAS inh	UPR CHOP act	CSC inhib	Beta apoptosis	UPR XBP1 act
C/C(=N/NC(=O)c1cc2ccccc2cc1O)C1C(=O)c2ccccc2C1=O	.	83	.	.	.	.
CCN1C(=O)[C@H]2[C@@H](c3ccc(-c4ccc(OC)cc4)c(OC)c3)N[C@@](Cc3ccccc3)(C(=O)OC)[C@H]2C1=O	.	/	.	/	.	.
CCC(Sc1nc(C)cc(C)n1)C(=O)Nc1nccs1 (stereo not given)	.	.	.	.	.	.
CC1(COS(N)(=O)=O)CCCCC1	.	.	.	.	.	.
Clc1ccc(OCCN2CCN(c3ncnc4sccc34)CC2)cc1	.	/	.	.	106	.
COc1ccc(C(=O)N2CCN(c3ccc([N+](=O)[O-])c(NCCc4ccc(OC)c(OC)c4)c3)CC2)cc1	.	.	.	.	106	.
COCCn1c(C)cc(C(=O)COC(=O)c2cccnc2SC)c1C	.	/	.	.	.	.
COC(=O)c1cc(NC(=O)c2cc(-c3ccc(Cl)cc3)oc2C(F)(F)F)ccc1N1CCOCC1	.	59	.	.	.	.
CCN1CCN(C(=O)c2ccc(N3CC4CC(C3)c3cccc(=O)n3C4)c(NC(=O)c3cc(OC)cc(OC)c3)c2)CC1 (stereo not given)	.	.	.	.	.	.
COc1ccc(Br)cc1CN(C)CC(=O)NCc1ccc(F)cc1	.	.	.	.	97.8	.
Cc1ccc(NC(=O)CCC(=O)NNC(=S)Nc2ccccc2)c(C)c1	.	.	.	.	.	.
COc1ccc(N2CC(C(=O)Nc3ccccc3C(=O)NC3CC3)CC2=O)cc1 (stereo not given)	.	.	.	.	/	.
COc1c(O)cc2c(c1O)[C@@H]1O[C@H](CO)[C@@H](O)[C@H](O)C1OC2=O (stereo not given in full)	.	.	.	.	.	.
CC(C)Cn1nc(C(=O)Nc2nnc(C3CC3)s2)c2ccccc2c1=O	.	/	.	.	.	.
Cc1sc2ncnc(N3CCN(S(=O)(=O)c4ccccc4)CC3)c2c1C	.	/	.	/	99	.
CCOC(=O)Cn1c(COc2ccccc2OC)[n+](C)c2ccccc21	.	.	.	.	.	.
COc1cc(/C=C(\C#N)c2ccccn2)ccc1OCc1ccccc1Cl	/	/	/	.	.	/
O=[N+]([O-])c1cc(S(=O)(=O)N2CCCCCC2)ccc1F	/	/	/	101.7	.	/
COc1ccc(-c2csc(NC(=O)CSc3nnnn3C)n2)cc1OC	.	.	.	.	.	.
CCC(C)n1c(-c2cccs2)nc2nc3ccccc3nc21 (stereo not given)	.	.	.	64	.	.
CCOC(=O)C1=CN(Cc2cccc(-c3ccc(F)cc3)c2)S(=O)(=O)N(C)C1C (stereo not given)	.	/	.	/	/	.
O=C(NC(=S)N(CCCCO)C1CCCCC1)c1sc2ccccc2c1Cl	.	89	.	.	.	.
Cc1ccc2nc(-c3ccc(-c4cccc(Cl)c4)cc3)c(NCc3ccccc3)n2c1	.	.	.	91.1	121.1	.
O=C(NC(=S)N(Cc1ccccc1)Cc1ccccc1)c1ccccc1F	.	94.2	.	.	.	.
CCC(C(=O)N1CCC(N2CCCCC2)CC1)n1nc(C)c2sc3ccccc3c2c1=O (stereo not given)	.	53	.	.	.	.
COc1cc(/C=N/NC(=O)c2c(-c3c(Cl)cccc3Cl)noc2C)ccc1OCC(N)=O	.	.	.	/	/	.
O=C(Nc1cc(S(=O)(=O)N2CCCCC2)ccc1Cl)c1ccccc1NS(=O)(=O)c1ccc(F)cc1	/	.	/	83	130	/
CC(C)(C)c1cc(CCC(=O)NNC(=S)NC(=O)c2ccccc2)cc(C(C)(C)C)c1O	.	97.1	.	.	?	.

Source: PubChem (several laboratories)
